Calls of active or inactive are those of the source. The rule behind the calls is not given here.
What was measured:
[1] = molecular target: T1, Cathepsin G (Homo sapiens) (UniProt P08311); test: Inhibitory activity against Cathepsin G (CatG) at 62 uM concentration
T1 sequence (whole entry): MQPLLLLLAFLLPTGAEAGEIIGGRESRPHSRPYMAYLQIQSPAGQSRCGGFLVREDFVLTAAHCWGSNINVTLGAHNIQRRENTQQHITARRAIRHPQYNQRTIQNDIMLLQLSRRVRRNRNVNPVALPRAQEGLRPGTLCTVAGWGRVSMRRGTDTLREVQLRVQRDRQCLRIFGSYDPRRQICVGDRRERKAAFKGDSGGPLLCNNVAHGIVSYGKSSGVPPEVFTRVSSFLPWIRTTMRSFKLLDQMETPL

[2] = molecular target: T2, Chymotrypsin-like elastase family member 2A (Sus scrofa) (UniProt P08419); test: Inhibitory activity against Porcine Pancreatic Elastase (PPE) at 62 uM concentration; NI = no inhibition
T2 sequence (whole entry): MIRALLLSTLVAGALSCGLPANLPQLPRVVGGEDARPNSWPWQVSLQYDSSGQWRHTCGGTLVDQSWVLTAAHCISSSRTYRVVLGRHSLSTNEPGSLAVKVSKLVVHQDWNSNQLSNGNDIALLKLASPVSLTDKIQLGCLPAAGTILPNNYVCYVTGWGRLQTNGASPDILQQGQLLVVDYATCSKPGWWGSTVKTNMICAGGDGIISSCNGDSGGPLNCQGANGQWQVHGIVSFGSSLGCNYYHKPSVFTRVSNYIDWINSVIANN

[3] = molecular target: T3, Neutrophil elastase (Homo sapiens, UniProt P08246); test: Compound was tested for the enzyme inhibitory activity against Human Leukocyte Elastase (HLE) at 62 uM concentration
T3 sequence (P08246 whole entry): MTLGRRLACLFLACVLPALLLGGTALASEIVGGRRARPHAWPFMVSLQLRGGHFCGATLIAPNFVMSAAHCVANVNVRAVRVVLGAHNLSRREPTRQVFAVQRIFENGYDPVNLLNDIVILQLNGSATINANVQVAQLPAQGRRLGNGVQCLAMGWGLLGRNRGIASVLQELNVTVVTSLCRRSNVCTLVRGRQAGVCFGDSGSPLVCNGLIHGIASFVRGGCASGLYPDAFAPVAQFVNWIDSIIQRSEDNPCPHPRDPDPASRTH

[4] = molecular target: T4, Neutrophil elastase (Homo sapiens) (UniProt P08246); test: Inhibitory activity against Human Leukocyte Elastase (HLE) at 62 uM concentration
T4 sequence (whole entry): T3 sequence (P08246 whole entry)

[5] = molecular target: T3, Neutrophil elastase; test: In vitro inhibition of human leukocyte elastase.
[6] = molecular target: T5, Cathepsin G (Homo sapiens, UniProt P08311); test: Compound was tested for the enzyme inhibitory activity against Cathepsin G (CatG); NI = no inhibition
T5 sequence (P08311 whole entry): T1 sequence (whole entry)

[7] = molecular target: T3, Neutrophil elastase; test: Compound was tested for the enzyme inhibitory activity against Human Leukocyte Elastase (HLE); NI = no inhibition
[8] = molecular target: T1, Cathepsin G (Homo sapiens); test: Inhibitory activity against Cathepsin G (CatG) at 28 uM concentration
[9] = molecular target: T4, Neutrophil elastase (Homo sapiens); test: Inhibitory activity against Human Leukocyte Elastase (HLE) at 28 uM concentration
[10] = molecular target: T2, Chymotrypsin-like elastase family member 2A (Sus scrofa); test: Inhibitory activity against Porcine Pancreatic Elastase (PPE) at 28 uM concentration; NI = no inhibition
[11] = molecular target: Chymotrypsinogen A (Bos taurus) (UniProt P00766); test: Inhibitory activity against Chymotrypsinogen at 28 uM concentration
[12] = molecular target: T2, Chymotrypsin-like elastase family member 2A (Sus scrofa); test: Inhibitory activity against Porcine Pancreatic Elastase (PPE) at 59 uM concentration; NI = no inhibition
[13] = molecular target: T4, Neutrophil elastase (Homo sapiens); test: Inhibitory activity against Human Leukocyte Elastase (HLE) at 59 uM concentration
[14] = molecular target: T1, Cathepsin G (Homo sapiens); test: Inhibitory activity against Cathepsin G (CatG) at 63 uM concentration
Method in brief: (§1)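 Percent inhibition of enzyme activity at a single inhibitor concentration. Assays run at 25 °C in 0.1 M HEPES, 0.5 M NaCl, pH 7.5, with 9-11% DMSO. The method otherwise follows an earlier report.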

[15] = molecular target: Chymotrypsinogen A (Bos taurus) (UniProt P00766); test: Inhibitory activity against Chymotrypsinogen at 63 uM concentration; method in brief: as §1
[16] = molecular target: T2, Chymotrypsin-like elastase family member 2A (Sus scrofa); test: Inhibitory activity against Porcine Pancreatic Elastase (PPE) at 63 uM concentration; method in brief: as §1
[17] = molecular target: T4, Neutrophil elastase (Homo sapiens); test: Inhibitory activity against Human Leukocyte Elastase (HLE) at 63 uM concentration; method in brief: as §1
[18] = molecular target: T5, Cathepsin G; test: Compound was tested for the enzyme inhibitory activity against Cathepsin G
[19] = molecular target: T3, Neutrophil elastase; test: Compound was tested for the enzyme inhibitory activity against Human Leukocyte elastase
[20] = molecular target: T5, Cathepsin G; test: Inhibition of Cathepsin G (CatG)
[21] = molecular target: T1, Cathepsin G (Homo sapiens); test: Inhibitory activity against Cathepsin G (CatG) at 70 uM concentration
[22] = molecular target: Chymotrypsinogen A (Bos taurus) (UniProt P00766); test: Inhibitory activity against Chymotrypsinogen at 70 uM concentration; NI = no inhibition; details: Sus scrofa
[23] = molecular target: T2, Chymotrypsin-like elastase family member 2A (Sus scrofa); test: Inhibitory activity against Porcine Pancreatic Elastase (PPE) at 70 uM concentration; NI = no inhibition
[24] = molecular target: T4, Neutrophil elastase (Homo sapiens); test: Inhibitory activity against Human Leukocyte Elastase (HLE) at 70 uM concentration; NI = no inhibition
[25] = molecular target: T3, Neutrophil elastase; test: HLE-inhibitor (Human Leukocyte Elastase) dissociation constant determined by using Dixon Plot
[26] = molecular target: T3, Neutrophil elastase; test: Compound was tested for the enzyme inhibitory activity against Human Leukocyte Elastase (HLE)
[27] = molecular target: T1, Cathepsin G (Homo sapiens); test: Inhibitory activity against Cathepsin G (CatG) at 58 uM concentration
[28] = molecular target: Chymotrypsinogen A (Bos taurus) (UniProt P00766); test: Inhibitory activity against Chymotrypsinogen at 58 uM concentration
[29] = molecular target: T4, Neutrophil elastase (Homo sapiens); test: Inhibitory activity against Human Leukocyte Elastase (HLE) at 58 uM concentration
[30] = molecular target: T2, Chymotrypsin-like elastase family member 2A (Sus scrofa); test: Inhibitory activity against Porcine Pancreatic Elastase (PPE) at 58 uM concentration
[31] = molecular target: T1, Cathepsin G (Homo sapiens); test: Inhibitory activity against Cathepsin G (CatG) at 61 uM concentration; NI = no inhibition
[32] = molecular target: Chymotrypsinogen A (Bos taurus) (UniProt P00766); test: Inhibitory activity against Chymotrypsinogen at 61 uM concentration
[33] = molecular target: T2, Chymotrypsin-like elastase family member 2A (Sus scrofa); test: Inhibitory activity against Porcine Pancreatic Elastase (PPE) at 61 uM concentration; NI = no inhibition
[34] = molecular target: T4, Neutrophil elastase (Homo sapiens); test: Inhibitory activity against Human Leukocyte Elastase (HLE) at 61 uM concentration
[35] = molecular target: T5, Cathepsin G; test: Compound was tested for the enzyme inhibitory activity against Cathepsin G; NI = no inhibition
[36] = molecular target: T1, Cathepsin G (Homo sapiens); test: Inhibitory activity against Cathepsin G (CatG) at 62 uM concentration; NI = no inhibition
[37] = molecular target: Chymotrypsinogen A (Bos taurus) (UniProt P00766); test: Inhibitory activity against Chymotrypsinogen at 62 uM concentration; details: Sus scrofa
[38] = molecular target: T2, Chymotrypsin-like elastase family member 2A (Sus scrofa); test: Inhibitory activity against Porcine Pancreatic Elastase (PPE) at 62 uM concentration

CCCOc1cc(O)c2c(c1)C(=O)c1cc(C)cc(O)c1C2=O
inhibition [1]: 35%
inhibition [2]: inactive
IC50 [3]: 5.9 µM
inhibition [4]: 100%

CCCCc1ccc2c(c1O)C(=O)c1c(O)cccc1C2=O
IC50 [5]: 6.4 µM

CCCCc1ccc2c(c1O)C(=O)c1c(OC)cccc1C2=O
IC50 [5]: 5.9 µM

COc1cccc2c1C(=O)c1c(ccc(CC3CO3)c1O)C2=O (stereo not drawn)
IC50 [6]: Not Active
IC50 [7]: Not Active

CC(=O)Oc1cc(OC(C)=O)c2c(c1)C(=O)c1cc(CBr)cc(OC(C)=O)c1C2=O
inhibition [8]: 9%
inhibition [9]: 28%
inhibition [10]: inactive
inhibition [11]: 3%

CC(=O)Oc1cccc2c1C(=O)c1c(OC(C)=O)cc(CBr)cc1C2=O
inhibition [12]: inactive
inhibition [13]: 33%

O=C1c2cccc(O)c2C(=O)c2c(O)cc(CO)cc21
inhibition [14]: 3%
inhibition [15]: 13%
inhibition [16]: 18%
inhibition [17]: 21%

CCCCCCc1ccc2c(c1O)C(=O)c1c(OC)cccc1C2=O
IC50 [18]: > 60 µM
IC50 [19]: 6 µM

CC(C)Cc1ccc2c(c1O)C(=O)c1c(O)cccc1C2=O
IC50 [5]: 8 µM

CCCCCCc1ccc2c(c1O)C(=O)c1c(O)cccc1C2=O
IC50 [20]: 28 µM
IC50 [5]: 4.2 µM

CC(=O)Oc1cccc2c1C(=O)c1c(OC(C)=O)cc(C(=O)O)cc1C2=O
inhibition [21]: 5%
inhibition [22]: inactive
inhibition [23]: inactive
inhibition [24]: inactive

CCCCOC(=O)Oc1cc(C)cc2c1C(=O)c1c(OC(=O)OCCCC)cc(OC)cc1C2=O
Ki [25]: 2.8 µM
IC50 [26]: 2.5 µM

O=C(O)c1cc(O)c2c(c1)C(=O)c1cc(O)cc(O)c1C2=O
inhibition [27]: 14%
inhibition [28]: 3%
inhibition [29]: 21%
inhibition [30]: 9%

C=CCc1ccc2c(c1OC)C(=O)c1c(OC)cccc1C2=O
IC50 [20]: > 60 µM
IC50 [7]: Not Active

CCCc1ccc2c(c1O)C(=O)c1c(OC)cccc1C2=O
IC50 [20]: > 60 µM
IC50 [5]: 8.7 µM

Cc1ccc2c(c1O)C(=O)c1ccccc1C2=O
IC50 [18]: > 60 µM
IC50 [19]: 11 µM

CC(=O)OCc1cc(OC(C)=O)c2c(c1)C(=O)c1cccc(OC(C)=O)c1C2=O
inhibition [31]: inactive
inhibition [32]: 3%
inhibition [33]: inactive
inhibition [34]: 30%

O=C1c2ccccc2C(=O)c2c1ccc(Cc1ccccc1)c2O
IC50 [35]: Not Active
IC50 [19]: 6.6 µM

CC(=O)Oc1cc(OC(C)=O)c2c(c1)C(=O)c1cc(C)cc(OC(C)=O)c1C2=O [EMODIN TRIACETATE]
inhibition [36]: inactive
inhibition [37]: 3%
inhibition [38]: 22%
IC50 [3]: 13 µM
inhibition [4]: 79%

COc1cccc2c1C(=O)c1c(ccc(CC(C)C)c1OC(C)=O)C2=O
IC50 [6]: No inhibition

C=CCc1ccc2c(c1O)C(=O)c1c(OC)cccc1C2=O
IC50 [20]: > 60 µM
IC50 [5]: 11 µM

From ChEMBL document CHEMBL1125455, “Novel anthraquinone inhibitors of human leukocyte elastase and cathepsin G” (J Med Chem, 1992)
